ChEMBL document CHEMBL3400032 (Bioorg Med Chem, 2015)

Experiments:
[1] = AUC in rat at 3 mg/kg, iv; type: ADME, organism-based; parameters: dose 3 mg/kg, route intravenous; conditions: plasma
[2] = system: Liver microsome; experiment: Clearance in Sprague-Dawley rat liver microsomes assessed per mg protein
[3] = system: Liver microsome; experiment: Clearance in human liver microsomes assessed per mg protein
[4] = Volume of distribution at steady state in rat at 3 mg/kg, iv; type: ADME, organism-based; parameters: route intravenous, dose 3 mg/kg; conditions: in vivo, read-out: Vdss
[5] = Permeability of the compound at pH 5 by PAMPA; type: ADME; conditions: read-out: permeability
[6] = Permeability of the compound at pH 7.4 by PAMPA; type: ADME; conditions: read-out: permeability
[7] = Half life in rat at 3 mg/kg, iv; type: ADME, organism-based; parameters: dose 3 mg/kg, route intravenous; conditions: in vivo
[8] = Clearance in rat at 3 mg/kg, iv; type: ADME, organism-based; parameters: dose 3 mg/kg, route intravenous; conditions: in vivo
[9] = Plasma concentration in rat at 10 mg/kg, po after 6 hrs; type: ADME, organism-based; parameters: dose 10 mg/kg, route oral
Method in brief: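 Rats dosed orally with prodrug; plasma levels of prodrug and carboxylate active metabolite measured over time, limit of quantification 1.0 ng/mL.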

[10] = system: Serum; experiment: Drug metabolism in rat serum assessed as 2-(3-aminopiperidin-1-yl)-3-(2-chlorobenzyl)-5-methyl-4-oxo-4,5-dihydro-3H-imidazo[4,5-c]quinoline-7-carboxylic acid formation at 1 uM after 30 mins by HPLC/MS/MS analysis relative to control; type: ADME, cell-free; conditions: 0.5 h
Method in brief: (§1)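 Test compound at 1 µM final, incubated 30 min at 37 °C in serum, or in S9 mix (50 mM potassium phosphate pH 7.4, 3 mM NADPH, 1 mg protein/mL pooled male SD rat or human liver S9). Preincubated 5 min at 37 °C, compound added in acetonitrile–water (1:1), stopped with ice-cold acetonitrile, centrifuged, filtered, parent and carboxylate hydrolysate quantified by HPLC-MS/MS.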

[11] = Drug metabolism in Sprague-Dawley rat liver S9 fraction assessed as 2-(3-aminopiperidin-1-yl)-3-(2-chlorobenzyl)-5-methyl-4-oxo-4,5-dihydro-3H-imidazo[4,5-c]quinoline-7-carboxylic acid formation at 1 uM after 30 mins by HPLC/MS/MS analysis relative to control; type: ADME, subcellular; conditions: s9, 0.5 h; method in brief: as §1
[12] = system: Serum; experiment: Drug metabolism in human serum assessed as 2-(3-aminopiperidin-1-yl)-3-(2-chlorobenzyl)-5-methyl-4-oxo-4,5-dihydro-3H-imidazo[4,5-c]quinoline-7-carboxylic acid formation at 1 uM after 30 mins by HPLC/MS/MS analysis relative to control; type: ADME, cell-free; conditions: 0.5 h; method in brief: as §1
[13] = system: Rattus norvegicus; experiment: Oral bioavailability in rat assessed as 2-(3-aminopiperidin-1-yl)-3-(2-chlorobenzyl)-5-methyl-4-oxo-4,5-dihydro-3H-imidazo[4,5-c]quinoline-7-carboxylic acid level at 10 mg/kg; type: ADME, organism-based; conditions: in vivo
[14] = Drug metabolism in human liver S9 fraction assessed as compound remaining at 1 uM after 30 mins by HPLC/MS/MS analysis relative to control; type: ADME, subcellular; conditions: read-out: Stability; method in brief: as §1
[15] = Drug metabolism in human liver S9 fraction assessed as metabolite 3 formation at 1 uM after 30 mins by HPLC/MS/MS analysis relative to control; type: ADME, subcellular; conditions: s9, 0.5 h; method in brief: as §1
[16] = Drug metabolism in Sprague-Dawley rat liver S9 fraction assessed as compound remaining at 1 uM after 30 mins by HPLC/MS/MS analysis relative to control; type: ADME, subcellular; conditions: read-out: Stability; method in brief: as §1
[17] = Drug metabolism in rat serum assessed as compound remaining at 1 uM after 30 mins by HPLC/MS/MS analysis relative to control; type: ADME, cell-free; conditions: read-out: Stability; method in brief: as §1
[18] = Drug metabolism in human serum assessed as compound remaining at 1 uM after 30 mins by HPLC/MS/MS analysis relative to control; type: ADME, cell-free; conditions: read-out: Stability; method in brief: as §1
[19] = system: Serum; experiment: Drug metabolism in human serum assessed as 2-(3-aminopiperidin-1-yl)-3-(2-chlorobenzyl)-5-methyl-4-oxo-4,5-dihydro-3H-imidazo[4,5-c]quinoline-8-carboxylic acid formation at 1 uM after 30 mins by HPLC/MS/MS analysis relative to control; type: ADME, cell-free; conditions: 0.5 h; method in brief: as §1
[20] = system: Serum; experiment: Drug metabolism in rat serum assessed as 2-(3-aminopiperidin-1-yl)-3-(2-chlorobenzyl)-5-methyl-4-oxo-4,5-dihydro-3H-imidazo[4,5-c]quinoline-8-carboxylic acid formation at 1 uM after 30 mins by HPLC/MS/MS analysis relative to control; type: ADME, cell-free; conditions: 0.5 h; method in brief: as §1
[21] = Drug metabolism in Sprague-Dawley rat liver S9 fraction assessed as 2-(3-aminopiperidin-1-yl)-3-(2-chlorobenzyl)-5-methyl-4-oxo-4,5-dihydro-3H-imidazo[4,5-c]quinoline-8-carboxylic acid formation at 1 uM after 30 mins by HPLC/MS/MS analysis relative to control; type: ADME, subcellular; conditions: s9, 0.5 h; method in brief: as §1
[22] = Drug metabolism in human liver S9 fraction assessed as 2-(3-aminopiperidin-1-yl)-3-(2-chlorobenzyl)-5-methyl-4-oxo-4,5-dihydro-3H-imidazo[4,5-c]quinoline-8-carboxylic acid formation at 1 uM after 30 mins by HPLC/MS/MS analysis relative to control; type: ADME, subcellular; conditions: s9, 0.5 h; method in brief: as §1
[23] = Half life in rat at 1 mg/kg, iv; type: ADME, organism-based; parameters: dose 1 mg/kg, route intravenous; conditions: in vivo
[24] = Clearance in rat at 1 mg/kg, iv; type: ADME, organism-based; parameters: dose 1 mg/kg, route intravenous; conditions: in vivo
[25] = AUC in rat at 1 mg/kg, iv; type: ADME, organism-based; parameters: dose 1 mg/kg, route intravenous; conditions: plasma
[26] = Volume of distribution at steady state in rat at 1 mg/kg, iv; type: ADME, organism-based; parameters: dose 1 mg/kg, route intravenous; conditions: in vivo, read-out: Vdss

Row | Papp [5] [×10⁻⁶ cm/s] | Papp [6] [×10⁻⁶ cm/s] | remaining at 0.5 h, 1 µM [14] [%] | remaining at 0.5 h, 1 µM [16] [%] | remaining at 0.5 h, 1 µM [17] [%] | remaining at 0.5 h, 1 µM [18] [%] | Drug metabolism [19] | Drug metabolism [20] | Drug metabolism [21] | Drug metabolism [22] | Compound | also measured
1 | < 0.1 | < 0.1 | – | – | – | – | – | – | – | – | Cn1c(=O)c2c(nc(N3CCC[C@@H](N)C3)n2Cc2ccccc2Cl)c2ccc(C(=O)O)cc21 | AUC [1]: 276 ng·h/mL; CLH [2]: < 10 µL/min/mg; CLH [3]: < 10 µL/min/mg; Vd [4]: 4.5 L/kg; half-life [7]: 36 min; clearance [8]: 181 mL/min/kg
2 | 36.2 | 41.4 | > 99 | 70 | 8.4 | 92 | – | – | – | – | COC(=O)c1ccc2c3nc(N4CCC[C@@H](N)C4)n(Cc4ccccc4Cl)c3c(=O)n(C)c2c1.Cl | concentration at 6 h [9]: < 1 ng/mL; Drug metabolism [10]: metabolite_detected; Drug metabolism [11]: metabolite_detected; Drug metabolism [12]: metabolite_detected; F [13]: 90%; Drug metabolism [15]: metabolite_detected
3 | < 0.1 | < 0.1 | > 99 | > 99 | 38 | < 0.5 | metabolite_detected | metabolite_detected | metabolite_detected | metabolite_detected | CN(C)CCCOC(=O)c1ccc2c(c1)c1nc(N3CCC[C@@H](N)C3)n(Cc3ccccc3Cl)c1c(=O)n2C.Cl | –
4 | < 0.1 | 0.6 | > 99 | > 99 | 97 | < 0.5 | metabolite_detected | metabolite_detected | metabolite_detected | metabolite_detected | CN(C)CCOC(=O)c1ccc2c(c1)c1nc(N3CCC[C@@H](N)C3)n(Cc3ccccc3Cl)c1c(=O)n2C.Cl | –
5 | 6.5 | 6.3 | < 0.5 | < 0.5 | 0.6 | 73 | metabolite_detected | metabolite_detected | metabolite_detected | metabolite_detected | Cl.Cn1c(=O)c2c(nc(N3CCC[C@@H](N)C3)n2Cc2ccccc2Cl)c2cc(C(=O)OCOC(=O)C(C)(C)C)ccc21 | –
6 | – | – | – | – | – | – | – | – | – | – | Cn1c(=O)c2c(nc(N3CCC[C@@H](N)C3)n2Cc2cc(F)ccc2Cl)c2cc(C(=O)O)ccc21 | CLH [2]: < 10 µL/min/mg; half-life [23]: 78 min; CLH [3]: < 10 µL/min/mg; clearance [24]: 222 mL/min/kg; AUC [25]: 75.3 ng·h/mL; Vd [26]: 7.1 L/kg
7 | 10.1 | 18 | 22 | 30 | 92 | < 0.5 | metabolite_detected | metabolite_detected | metabolite_detected | – | C[C@@H]1CN(CCOC(=O)c2ccc3c(c2)c2nc(N4CCC[C@@H](N)C4)n(Cc4ccccc4Cl)c2c(=O)n3C)C[C@H](C)O1.Cl | –
